Assay [1] relates to H4. Description: Decrease in FYVE-RFP+ vesicle intensity per cell in human H4 cells after 4 hrs relative to control. The assay is classed as functional. Further details: concentration or dose not given beside the values. Summed up: (§1)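 H4 cells stably expressing FYVE-RFP (H4-FYVE), grown in DMEM with 10% FBS, penicillin/streptomycin and 2 mM L-glutamine at 37°C, 5% CO2, seeded in 96-well plates and exposed to compound. Fixed in 4% paraformaldehyde, nuclei stained with 3 μg/ml DAPI, FYVE-RFP+ vesicles quantified by high-throughput fluorescence microscopy against DMSO control. Triplicate wells, mean ± SD.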

The subject of assay [2] is H4. Description: Increase in long-lived protein degradation in human H4 cells after 24 hrs relative to control. The assay is classed as functional. The arrangement: concentration or dose not given beside the values.
Assay [3] deals with H4. As to the kind of experiment: Decrease in FYVE-RFP+ vesicle intensity per cell in human H4 cells after 8 hrs relative to control. The assay is classed as functional. Further details: concentration or dose not given beside the values. Summed up: as §1
In assay [4] the test system is H4. As to the kind of experiment: Increase in long-lived protein degradation in human H4 cells after 1 hr relative to control. The arrangement: concentration or dose not given beside the values. The assay is classed as functional.
The subject of assay [5] is H4. As to the kind of experiment: Increase in light chain 3-GFP+ autophagosome vesicle number per cell in human H4 cells at 3.3 uM after 24 hrs by high throughput fluorescence microscopy relative to control. It counts as functional. Summed up:
(§2)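 H4 cells stably expressing LC3-GFP, seeded in 96-well plates and exposed to compound for 24 h; fixed in 4% paraformaldehyde, nuclei stained with 3 μg/ml DAPI. Automated fluorescence microscopy scored number, size and intensity of LC3-GFP spots; values expressed relative to DMSO-treated wells, rapamycin positive control. Triplicate wells, mean ± SD; experiments repeated three times.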

Assay [6] has as its system H4. As to the kind of experiment: Increase in light chain 3-GFP+ autophagosome vesicle area per cell in human H4 cells at 3.3 uM after 24 hrs by high throughput fluorescence microscopy relative to control. The assay is classed as functional. Summed up: as §2
Assay [7] has as its system H4. Description: Increase in long-lived protein degradation in human H4 cells after 4 hrs relative to control. Further details: concentration or dose not given beside the values. The assay is classed as functional.
The test system of assay [8] is H4. Description: Increase in light chain 3-GFP+ autophagosome vesicle intensity per cell in human H4 cells at 3.3 uM after 24 hrs by high throughput fluorescence microscopy relative to control. The assay is classed as functional. Summed up:
as §2

For assay [9], the system named is H4. Description: Decrease in FYVE-RFP+ vesicle intensity per cell in human H4 cells after 2 hrs relative to control. The arrangement: concentration or dose not given beside the values. The assay is classed as functional. Put shortly:
as §1

For assay [10], the system named is H4. As to the kind of experiment: Induction of light chain 3-GFP level in human H4 cells at 3.3 uM after 24 hrs by high throughput fluorescence microscopy relative to control. It counts as functional. Put shortly:
(§3)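 H4 cells stably expressing LC3-GFP, kept in DMEM/10% FBS at 37°C, 5% CO2, were seeded in 96-well plates and exposed to compound for 24 h. Cells were then fixed in 4% paraformaldehyde and stained with 3 μg/ml DAPI. Automated fluorescence microscopy scored the number, size and intensity of LC3-GFP spots. Values are percent of DMSO wells, in triplicate, mean ± SD. Rapamycin served as positive control.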

For assay [11], the system named is H4. As to the kind of experiment: Increase in long-lived protein degradation in human H4 cells after 2 hrs relative to control. The assay is classed as functional. The arrangement: concentration or dose not given beside the values.
Assay [12] concerns H4. Description: Induction of light chain 3-GFP level in human H4 cells at 4.4 uM after 24 hrs by high throughput fluorescence microscopy relative to control. The assay is classed as functional. Summed up: (§4)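 H4 cells stably expressing LC3-GFP, grown in DMEM with 10% FBS, penicillin/streptomycin and 2 mM L-glutamine at 37°C, 5% CO2. Cells were seeded in 96-well plates and exposed to library compounds at 3–12 μM for 24 h, then fixed in 4% paraformaldehyde and stained with 3 μg/ml DAPI. LC3-GFP spot number, size and intensity were measured by high-throughput fluorescence microscopy and expressed relative to DMSO. Triplicates, mean ± SD.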

For assay [13], the system named is H4. Description: Effect on FYVE-RFP+ vesicle intensity per cell in human H4 cells after 2 hrs relative to control. It counts as functional. Further details: concentration or dose not given beside the values. Put shortly:
as §1

Assay [14] has as its system H4. Description: Increase in light chain 3-GFP+ autophagosome vesicle area per cell in human H4 cells at 4.4 uM after 24 hrs by high throughput fluorescence microscopy relative to control. It counts as functional. Summed up: (§5)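 H4 cells stably expressing LC3-GFP, seeded in 96-well plates and exposed to compound for 24 h; screening concentrations were 3–12 μM, with rapamycin 0.22 μM and bafilomycin A1 0.40 μM. Cells fixed in 4% paraformaldehyde and stained with 3 μg/ml DAPI. Number, size and intensity of LC3-GFP spots measured by high-throughput fluorescence microscopy and expressed as percent of DMSO-treated wells. Rapamycin was the positive control. Triplicate wells, mean ± SD; experiments repeated three times.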

Assay [15] has as its system H4. Description: Increase in light chain 3-GFP+ autophagosome vesicle number per cell in human H4 cells at 4.4 uM after 24 hrs by high throughput fluorescence microscopy relative to control. It counts as functional. Put shortly: (§6)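 H4 cells stably expressing LC3-GFP were grown in DMEM with 10% FBS and 2 mM L-glutamine at 37°C, 5% CO2. They were exposed to each compound for 24 h, with DMSO as negative and rapamycin as positive control. Cells were then fixed in 4% paraformaldehyde and stained with 3 μg/ml DAPI. High-throughput fluorescence imaging scored LC3-GFP spot number, size and intensity, expressed relative to DMSO. Mean ± SD of triplicates; experiments repeated three times.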

In assay [16] the test system is H4. Description: Induction of autophagy in human H4 cells. It counts as functional, cell-based.
Assay [17] has as its system H4. Description: Increase in light chain 3-GFP+ autophagosome vesicle intensity per cell in human H4 cells at 4.4 uM after 24 hrs by high throughput fluorescence microscopy relative to control. It counts as functional. Summed up:
as §6

Assay [18] concerns H4. Description: Effect on FYVE-RFP+ vesicle intensity per cell in human H4 cells after 4 hrs relative to control. It counts as functional. The arrangement: concentration or dose not given beside the values. Summed up: as §1
Assay [19] deals with H4. Description: Effect on FYVE-RFP+ vesicle intensity per cell in human H4 cells after 8 hrs relative to control. It counts as functional. The arrangement: concentration or dose not given beside the values. Put shortly:
as §1

Assay [20] relates to H4. Description: Increase in light chain 3-GFP+ autophagosome vesicle number per cell in human H4 cells at 7.2 uM after 24 hrs by high throughput fluorescence microscopy relative to control. The assay is classed as functional. Summed up: as §6
The test system of assay [21] is H4. As to the kind of experiment: Increase in light chain 3-GFP+ autophagosome vesicle area per cell in human H4 cells at 7.2 uM after 24 hrs by high throughput fluorescence microscopy relative to control. It counts as functional. Put shortly:
as §5

Assay [22] deals with H4. As to the kind of experiment: Induction of light chain 3-GFP level in human H4 cells at 7.2 uM after 24 hrs by high throughput fluorescence microscopy relative to control. It counts as functional. Put shortly: as §4
For assay [23], the system named is H4. Description: Increase in light chain 3-GFP+ autophagosome vesicle intensity per cell in human H4 cells at 7.2 uM after 24 hrs by high throughput fluorescence microscopy relative to control. It counts as functional. Put shortly:
as §6

For assay [24], the system named is H4. As to the kind of experiment: Increase in light chain 3-GFP+ autophagosome vesicle intensity per cell in human H4 cells at 5.7 uM after 24 hrs by high throughput fluorescence microscopy relative to control. It counts as functional. Summed up:
as §2

Assay [25] concerns H4. Description: Induction of light chain 3-GFP level in human H4 cells at 5.7 uM after 24 hrs by high throughput fluorescence microscopy relative to control. The assay is classed as functional. Put shortly:
as §3

For assay [26], the system named is H4. As to the kind of experiment: Increase in light chain 3-GFP+ autophagosome vesicle number per cell in human H4 cells at 5.7 uM after 24 hrs by high throughput fluorescence microscopy relative to control. It counts as functional. Put shortly: as §3
Assay [27] deals with H4. Description: Increase in light chain 3-GFP+ autophagosome vesicle area per cell in human H4 cells at 5.7 uM after 24 hrs by high throughput fluorescence microscopy relative to control. The assay is classed as functional. Put shortly: as §2

For four compounds, Activity results are on record in ChEMBL document CHEMBL1145471, “Small molecule regulators of autophagy identified by an image-based high-throughput screen” (Proc Natl Acad Sci U S A, 2007).

Calls of active or inactive are those of the source. The rule behind the calls is not given here.

On to `COc1cc2c3cc1Oc1c(OC)c(OC)cc4c1[C@@H](Cc1ccc(OC(=O)c5ccc([N+](=O)[O-])cc5)c(c1)Oc1ccc(cc1)C[C@@H]3N(C)CC2)N(C)CC4` [E6 BERBAMINE], for which the Activity with H4 [1] came out at 54.54%; in the assay on H4 [2], 93.45%; in the assay on H4 [3] it was 58.69%; in the assay on H4 [4] it was 100.96%; in the assay on H4 [5], 389.35%; in the assay on H4 [6], 693.82%. For the same compound, the Activity with H4 [7] is 96.53%; in the assay on H4 [8], 2447.47%; in the assay on H4 [9], 59.73%; with H4 [10], 131.16%; in the assay on H4 [11], 91.62%.
For `CC/C(=C(\c1ccccc1)c1ccc(OCCN(C)C)cc1)c1ccccc1` [TAMOXIFEN], the Activity in the assay with H4 [2] worked out at 114.97%; with H4 [12] it was 91.2%; with H4 [13], 77.66%; with H4 [4] it was 70.67%; in the assay on H4 [14] it was 376.53%; with H4 [15] it was 291.52%. Moreover, the Activity with H4 [7] came to 105.85%; with H4 [17], 585.87%; in the assay with H4 [18], 71.55%; in the assay with H4 [19] it was 85.37%; in the assay with H4 [11], 101.24%. In addition, the result in the assay with H4 [16] was inactive.
Take `COC(=O)c1c(C)[nH]c(C)c1C(=O)c1ccccc1Cc1ccccc1`: the Activity stood at 161.73% in the assay with H4 [20]; 18010% in the assay on H4 [21]; 90.97% in the assay on H4 [2]; 99.43% in the assay with H4 [13]; 101.34% in the assay with H4 [4]; 97.03% in the assay with H4 [7]. Moreover, the Activity in the assay with H4 [18] was 78.17%; in the assay with H4 [19], 87.62%; in the assay on H4 [22] it was 132.45%; with H4 [11], 111.04%; with H4 [23] it was 200.83%.
As to `CC(C)(O)[C@H]1O[C@H]2CC[C@@]3(C)[C@@](O)(CC[C@H]4Cc5c([nH]c6ccccc56)[C@@]43C)C2=CC1=O` [PAXILLINE], the Activity is recorded as 205.83% in the assay with H4 [24]; 119.79% with H4 [25]; 102.35% in the assay with H4 [2]; 100.56% in the assay with H4 [13]; 100.56% in the assay on H4 [4]; 162.66% in the assay with H4 [26]. The Activity with H4 [7] turned out to be 106.27%; with H4 [18], 52.37%; in the assay on H4 [19] it was 56.82%; in the assay with H4 [27], 185.52%; in the assay with H4 [11], 112.34%.
